Reference: ChEMBL document CHEMBL1153925, “Synthesis, characterization and biological activity of ring-substituted 6-benzylamino-9-tetrahydropyran-2-yl and 9-tetrahydrofuran-2-ylpurine derivatives” (Bioorg Med Chem, 2009)

Columns and labels:
[1] = Stability assessed as free base release at pH 7 after 1 hr by HPLC-PDA method; format: physicochemical; conditions: pH 7, 1 h
Method in brief: (§1)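 10^-2 M methanol solution diluted to 10^-4 M in McIlvaine buffer at pH 3, 4, 5, 6 or 7, then incubated at 25 °C. Direct injection onto reversed-phase C18 after 1 h and again after 24 h. Methanol/15 mM formic acid (pH 4, ammonium) gradient at 0.3 mL/min, PDA at 270 nm. Parent and released free base (m-topolin) reported as peak area %.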

[2] = Stability assessed as compound peak area at pH 3 after 1 hr by HPLC-PDA method; format: physicochemical; conditions: read-out: Stability; method in brief: as §1
[3] = Stability assessed as compound peak area at pH 5 after 24 hrs by HPLC-PDA method; format: physicochemical; conditions: read-out: Stability; method in brief: as §1
[4] = Stability assessed as free base release at pH 3 after 1 hr by HPLC-PDA method; format: physicochemical; conditions: pH 3, 1 h; method in brief: as §1
[5] = Stability assessed as free base release at pH 6 after 24 hr by HPLC-PDA method; format: physicochemical; conditions: pH 6, 24 h; method in brief: as §1
[6] = Stability assessed as free base release at pH 3 after 24 hr by HPLC-PDA method; format: physicochemical; conditions: pH 3, 24 h; method in brief: as §1
[7] = Stability assessed as compound peak area at pH 5 after 1 hr by HPLC-PDA method; format: physicochemical; conditions: read-out: Stability; method in brief: as §1
Nicotiana tabacum = experiment: Cytokinin activity in tobacco callus assessed as stimulation of callus growth at 1 uM relative to 6-benzylaminopurine; format: functional
[8] = Stability assessed as compound peak area at pH 7 after 24 hrs by HPLC-PDA method; format: physicochemical; conditions: read-out: Stability; method in brief: as §1
[9] = Stability assessed as free base release at pH 7 after 24 hr by HPLC-PDA method; format: physicochemical; conditions: pH 7, 24 h; method in brief: as §1
[10] = Stability assessed as free base release at pH 5 after 24 hr by HPLC-PDA method; format: physicochemical; conditions: pH 5, 24 h; method in brief: as §1
[11] = Stability assessed as free base release at pH 4 after 1 hr by HPLC-PDA method; format: physicochemical; conditions: pH 4, 1 h; method in brief: as §1
MCF7 = experiment: Cytotoxicity against human MCF7 cells after 72 hrs by Calcein AM assay; format: ADME, cell-based; conditions: MCF7, 72 h
[12] = Stability assessed as compound peak area at pH 4 after 24 hrs by HPLC-PDA method; format: physicochemical; conditions: read-out: Stability; method in brief: as §1
Amaranthus = experiment: Cytokinin activity in cotyledons assessed as dark induction of betacyanin synthesis at 100 uM relative to 6-benzylaminopurine; format: functional
K562 = experiment: Cytotoxicity against human K562 cells after 72 hrs by Calcein AM assay; format: ADME, cell-based; conditions: K562, 72 h
Triticum aestivum = experiment: Cytokinin activity in wheat leaf assessed as stimulation of retention of chlorophyll in excised leaves at 0.1 mM relative to 6-benzylaminopurine; format: functional
[13] = Stability assessed as compound peak area at pH 3 after 24 hrs by HPLC-PDA method; format: physicochemical; conditions: read-out: Stability; method in brief: as §1
[14] = Stability assessed as free base release at pH 6 after 1 hr by HPLC-PDA method; format: physicochemical; conditions: pH 6, 1 h; method in brief: as §1
[15] = Stability assessed as compound peak area at pH 7 after 1 hr by HPLC-PDA method; format: physicochemical; conditions: read-out: Stability; method in brief: as §1
[16] = Stability assessed as free base release at pH 5 after 1 hr by HPLC-PDA method; format: physicochemical; conditions: pH 5, 1 h; method in brief: as §1
[17] = Stability assessed as compound peak area at pH 6 after 24 hrs by HPLC-PDA method; format: physicochemical; conditions: read-out: Stability; method in brief: as §1
[18] = Stability assessed as free base release at pH 4 after 24 hr by HPLC-PDA method; format: physicochemical; conditions: pH 4, 24 h; method in brief: as §1
BJ = experiment: Cytotoxicity against human BJ cells after 72 hrs by MTT assay; format: ADME, cell-based
[19] = Stability assessed as compound peak area at pH 6 after 1 hr by HPLC-PDA method; format: physicochemical; conditions: read-out: Stability; method in brief: as §1
[20] = Stability assessed as compound peak area at pH 4 after 1 hr by HPLC-PDA method; format: physicochemical; conditions: read-out: Stability; method in brief: as §1

Structure (SMILES): Oc1cccc(CNc2ncnc3c2ncn3C2CCCCO2)c1 (stereo unspecified)
- Activity [1]: 0.1%
- remaining at 1 h [2]: 98.8%
- remaining at 24 h [3]: 99.2%
- Activity [4]: 1.2%
- Activity [5]: 0.7%
- Activity [6]: 60.4%
- remaining at 1 h [7]: 99.5%
- Activity (Nicotiana tabacum): 95%
- remaining at 24 h [8]: 99.8%
- Activity [9]: 0.2%
- Activity [10]: 0.8%
- Activity [11]: 0.5%
- IC50 (MCF7): > 100 µM
- remaining at 24 h [12]: 93.9%
- Activity (Amaranthus): 100%
- IC50 (K562): 81 µM
- Activity (Triticum aestivum): 140%
- remaining at 24 h [13]: 39.6%
- Activity [14]: 0.2%
- remaining at 1 h [15]: 99.9%
- Activity [16]: 0.5%
- remaining at 24 h [17]: 99.3%
- Activity [18]: 6.1%
- IC50 (BJ): > 100 µM
- remaining at 1 h [19]: 99.8%
- remaining at 1 h [20]: 99.5%
